Values after ≈ are worked out from the molar mass of the structure shown. Like-named read-outs stand apart in the source and are kept apart here.
Legend:
[1] = test system: benzodiazepine (BZD) receptor; conditions: ref Czernik et al., 1982; cited from earlier work
α1β3γ2 GABAA receptors = α1β3γ2 GABAA receptors (Rattus norvegicus, UniProt P62813+P63079); format: cell-based; conditions: for % modulation of GABA EC3–5 currents: 10 μM compound, control (GABA) = EC3–5
Summary of the method: (§1)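 Rat α and β3/γ2 subunit mRNA (2.5 ng total) injected into defolliculated stage 5–6 X. laevis oocytes. Ratio α:β3:γ2 was 1:1:5 for α1, α2, α3 and α5, and 3:1:5 for α4. Oocytes held ≥36 h at 18°C in NDE. TEVC was run at −60 mV at room temperature under 6 mL·min−1 NDE perfusion. Per-oocyte GABA EC3–5 co-applied with test compound in 0.1% DMSO final. ≥3 oocytes from two batches.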

[2] = test system: αxβ3γ2 (x = 1–5) GABAA receptors; format: cell-based, rat
Summary of the method: as §1

α6β3γ2 GABAA receptors = α6β3γ2 GABAA receptors (Rattus norvegicus, UniProt P30191+P63079); format: cell-based; conditions: for modulation of GABA EC3–5 currents in screening of compounds 5–9, in words: 10 μM compound, comparable to compound 3
Sequence of α6β3γ2 GABAA receptors (P30191 20-453): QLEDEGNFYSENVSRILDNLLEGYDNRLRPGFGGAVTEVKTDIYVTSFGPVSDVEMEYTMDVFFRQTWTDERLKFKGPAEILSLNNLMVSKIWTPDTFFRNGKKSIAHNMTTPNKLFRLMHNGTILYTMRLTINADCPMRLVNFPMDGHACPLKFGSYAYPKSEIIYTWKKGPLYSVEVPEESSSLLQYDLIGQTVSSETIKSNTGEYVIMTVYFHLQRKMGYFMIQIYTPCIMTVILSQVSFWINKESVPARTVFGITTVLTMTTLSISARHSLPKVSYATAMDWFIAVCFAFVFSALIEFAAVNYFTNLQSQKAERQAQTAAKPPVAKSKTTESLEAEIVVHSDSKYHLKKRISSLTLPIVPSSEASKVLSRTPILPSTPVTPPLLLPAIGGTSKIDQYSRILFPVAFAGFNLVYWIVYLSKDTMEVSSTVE
Sequence of α6β3γ2 GABAA receptors (P63079 26-473): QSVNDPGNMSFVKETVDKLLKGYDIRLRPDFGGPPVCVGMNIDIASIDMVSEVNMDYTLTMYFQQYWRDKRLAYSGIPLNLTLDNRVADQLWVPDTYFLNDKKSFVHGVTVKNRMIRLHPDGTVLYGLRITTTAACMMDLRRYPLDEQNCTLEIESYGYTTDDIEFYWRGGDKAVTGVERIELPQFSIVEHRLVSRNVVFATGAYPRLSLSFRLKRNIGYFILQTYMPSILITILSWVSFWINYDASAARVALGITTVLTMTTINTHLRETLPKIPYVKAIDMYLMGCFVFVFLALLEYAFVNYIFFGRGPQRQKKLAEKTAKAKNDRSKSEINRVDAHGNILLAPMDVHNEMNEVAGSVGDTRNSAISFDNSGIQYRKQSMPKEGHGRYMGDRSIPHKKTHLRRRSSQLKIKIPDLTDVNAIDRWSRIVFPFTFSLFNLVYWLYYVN
Sequence of α6β3γ2 GABAA receptors (P18508 39-466 partner): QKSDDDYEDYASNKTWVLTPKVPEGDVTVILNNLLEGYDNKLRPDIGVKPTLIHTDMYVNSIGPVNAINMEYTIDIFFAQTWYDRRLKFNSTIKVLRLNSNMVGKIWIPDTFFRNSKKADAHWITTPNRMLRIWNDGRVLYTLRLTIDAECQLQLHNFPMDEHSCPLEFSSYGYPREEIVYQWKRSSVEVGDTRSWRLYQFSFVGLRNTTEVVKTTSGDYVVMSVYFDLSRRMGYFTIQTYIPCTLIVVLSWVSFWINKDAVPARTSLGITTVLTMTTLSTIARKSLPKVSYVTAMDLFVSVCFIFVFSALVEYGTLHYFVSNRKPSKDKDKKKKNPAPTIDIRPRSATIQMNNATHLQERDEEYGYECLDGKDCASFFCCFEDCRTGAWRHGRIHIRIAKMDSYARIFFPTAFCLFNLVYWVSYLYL
Summary of the method: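 Oocytes (X. laevis, stage 5–6, defolliculated) received 2.5 ng of rat α6:β3:γ2 mRNA at 3:1:5, or γ2‐β3‐α6 triple plus β3‐α6 double concatemer cRNA at 1:1. Incubated ≥36 h at 18°C. TEVC at −60 mV, room temperature. Per-oocyte GABA EC3–5 co-applied with test compound(s) at various concentrations, 0.1% DMSO final. Hill fit for EC50. ≥3 oocytes from two batches.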

α5β3γ2 GABAA receptors = α5β3γ2 GABAA receptors (Rattus norvegicus, UniProt P19969+P63079); format: cell-based
Sequence of α5β3γ2 GABAA receptors (P19969 32-464 limits assumed): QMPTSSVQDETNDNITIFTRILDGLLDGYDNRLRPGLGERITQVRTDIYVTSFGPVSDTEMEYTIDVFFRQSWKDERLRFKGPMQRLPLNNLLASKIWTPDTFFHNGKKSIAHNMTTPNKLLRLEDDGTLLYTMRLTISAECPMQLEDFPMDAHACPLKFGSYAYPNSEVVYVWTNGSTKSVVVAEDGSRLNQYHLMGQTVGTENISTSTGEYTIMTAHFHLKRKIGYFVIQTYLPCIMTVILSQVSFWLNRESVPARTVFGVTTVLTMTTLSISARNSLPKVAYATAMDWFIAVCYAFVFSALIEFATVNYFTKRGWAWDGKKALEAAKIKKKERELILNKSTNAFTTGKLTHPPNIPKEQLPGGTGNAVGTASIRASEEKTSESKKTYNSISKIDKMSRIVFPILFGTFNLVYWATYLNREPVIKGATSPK
Sequence of α5β3γ2 GABAA receptors (P63079 26-473): as the sequence (P63079 26-473) above
Sequence of α5β3γ2 GABAA receptors (P18508 39-466 partner): as the sequence (P18508 39-466 partner) above
Summary of the method: as §1

[3] = test system: αxβ3γ2 (x = 1–6) GABAA receptors; format: cell-based, rat
[4] = Solubility limit in the assay buffer; format: physicochemical; conditions: aqueous buffer
α1β3 receptors = α1β3 receptors (Rattus norvegicus, UniProt P62813+P63079); assay: Two-electrode voltage clamp, α1β3 versus α1β3γ2 receptors; format: cell-based; conditions: independence from γ2 subunit
Sequence of α1β3 receptors (P62813 28-455): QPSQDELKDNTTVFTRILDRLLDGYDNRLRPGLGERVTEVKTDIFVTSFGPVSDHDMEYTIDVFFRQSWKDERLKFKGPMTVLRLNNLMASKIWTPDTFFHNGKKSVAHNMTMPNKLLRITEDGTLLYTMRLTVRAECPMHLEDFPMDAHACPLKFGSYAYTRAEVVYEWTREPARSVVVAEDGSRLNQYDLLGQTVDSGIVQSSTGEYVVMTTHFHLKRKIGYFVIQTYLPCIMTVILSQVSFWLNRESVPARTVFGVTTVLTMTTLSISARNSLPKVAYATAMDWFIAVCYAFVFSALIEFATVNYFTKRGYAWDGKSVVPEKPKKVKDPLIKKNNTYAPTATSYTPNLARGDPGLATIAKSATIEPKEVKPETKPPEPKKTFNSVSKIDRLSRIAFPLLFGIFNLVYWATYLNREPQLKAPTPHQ
Sequence of α1β3 receptors (P63079 26-473): as the sequence (P63079 26-473) above
Summary of the method: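 Two-electrode voltage clamp of rat subunit mRNA-injected X. laevis oocytes, ≥36 h at 18°C in NDE (pH 7.5) before recording. Held at −60 mV at room temperature under continuous NDE flow. GABA titrated per oocyte to EC3–5 and co-applied with test compound, 0.1% DMSO final.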

[5] = test system: αxβ3γ2 (x = 1–5) GABAA receptors; conditions: non‐α6, αxβ3γ2 receptors; 10 μM; ref Varagic et al., 2013a; cited from earlier work
α6+/γ2− BZ site = α6+/γ2− BZ site (Rattus norvegicus, UniProt P18508+P30191); assay: Saturation binding of [3H]Ro15-4513 to rat cerebellar membranes; conditions: presence of diazepam, rat cerebellum, n=3
Sequence of α6+/γ2− BZ site (P30191 20-453): as the sequence (P30191 20-453) above
Sequence of α6+/γ2− BZ site (P18508 39-466): as the sequence (P18508 39-466 partner) above

[6] = α6β3γ2, 1 μM compound, control (GABA) = EC3–5

Sequence of α1β3γ2 GABAA receptors (P62813 28-455): as the sequence (P62813 28-455) above
Sequence of α1β3γ2 GABAA receptors (P63079 26-473): as the sequence (P63079 26-473) above
Sequence of α1β3γ2 GABAA receptors (P18508 39-466 partner): as the sequence (P18508 39-466 partner) above

O=C1C2C=Nc3ccccc3C2=NN1c1ccccc1 (stereo not shown) [CGS8216]
concentrations displacing [3H]‐flunitrazepam and [3H]‐diazepam binding [1]: subnanomolar

COc1cccc(-n2nc3c4cc(Cl)ccc4[nH]cc-3c2=O)c1 [Compound 3, 8‐chloro‐2‐(3‐methoxyphenyl)‐2H,3H,5H‐pyrazolo[4,3‐c]quinolin‐3‐one]
type of modulation (α1β3γ2 GABAA receptors): null (silent) modulator | effect on positive GABA current modulation by compound 2 (1 μM) (α1β3γ2 GABAA receptors; co-application of 10 and 30 μM): reduced the modulatory effect of compound 2 | modulatory activity [2]: completely abolished | EC50 (α6β3γ2 GABAA receptors): 3100 nM | % modulation of GABA EC3–5 currents (α6β3γ2 GABAA receptors; α6β3γ2, 10 μM compound concentration, control GABA EC3–5 = 100%): around 300%

COc1ccccc1-n1nc2c3cc(Cl)ccc3[nH]cc-2c1=O [Compound 4, 8‐chloro‐2‐(2‐methoxyphenyl)‐2H,3H,5H‐pyrazolo[4,3‐c]quinolin‐3‐one]
modulatory activity (α5β3γ2 GABAA receptors): weak negative modulatory activity | positive allosteric modulation (PAM) activity [3]: abolished any positive allosteric modulation (PAM) activity | effect on modulation elicited by compound 3 (3 μM) (α6β3γ2 GABAA receptors; α6β3γ2, co-application up to 30 μM): unable to abolish the modulatory effect | solubility [4]: 30 µM (≈ 9.77 µg/mL)

Cc1cccc(-n2nc3c4cc(Cl)ccc4[nH]cc-3c2=O)c1 [Compound 5, 8‐chloro‐2‐(3‐methylphenyl)‐2H,3H,5H‐pyrazolo‐[4,3‐c]quinolin‐3‐one]
% modulation of GABA EC3–5 currents (α1β3γ2 GABAA receptors): 210.7 ± 17% | modulatory effects in α1β3γ2 and α1β3 (α1β3 receptors): overlapping | % modulation of GABA EC3–5 currents (α6β3γ2 GABAA receptors; [6]): more than 150% | modulation of GABA EC3–5 currents in screening of compounds 5–9, in words (α6β3γ2 GABAA receptors; α6β3γ2): strongest modulation

Nc1cccc(-n2nc3c4cc(Cl)ccc4[nH]cc-3c2=O)c1 [Compound 8, 2‐(3‐aminophenyl)‐8‐chloro‐2H,3H,5H‐pyrazolo[4,3‐c]quinolin‐3‐one]
modulation of GABA EC3–5 currents in screening of compounds 5–9, in words (α6β3γ2 GABAA receptors; α6β3γ2): strongest modulation

O=C(O)c1cccc(-n2nc3c4cc(Cl)ccc4[nH]cc-3c2=O)c1 [Compound 9, 3‐(8‐chloro‐3‐oxo‐2H,3H,5H‐pyrazolo[4,3‐c]quinolin‐2‐yl)benzoic acid]
type of modulation (α1β3γ2 GABAA receptors): negative allosteric modulation | % modulation of GABA EC3–5 currents (α1β3γ2 GABAA receptors): 17.9 ± 7.4% | modulatory effects in α1β3γ2 and α1β3 (α1β3 receptors): overlapping | % modulation of GABA EC3–5 currents (α6β3γ2 GABAA receptors; [6]): more than 150% | modulation of GABA EC3–5 currents in screening of compounds 5–9, in words (α6β3γ2 GABAA receptors; α6β3γ2): strongest modulation

COc1ccc(-n2nc3c4ccc(OC)cc4[nH]cc-3c2=O)cc1 [PZ‐II‐029]
residual modulatory activity, % of control GABA currents [5]: roughly 200%

CCOC(=O)c1ncn2c1CN(C)C(=O)c1cc(N=[N+]=[N-])ccc1-2 [[3H]Ro15-4513]
Kd (α6+/γ2− BZ site): 1.4 ± 0.1 nM

Reference: article PMC5773961 (British Journal of Pharmacology, 2017)
